Laboratory results reported in ChEMBL document CHEMBL1148991, “Antifungal flavonoids from Hildegardia barteri” (J Nat Prod, 2005).
In brackets after ≈: the same amount, converted by molar mass.

Assays:
Assay type in all cases: functional, organism-based
Nakaseomyces glabratus [1] = assay: Antifungal activity against azole-resistant Candida glabrata by broth microdilution assay
Summary of the method: (§1)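 Follow-up panel of recent drug-resistant and drug-sensitive clinical Candida isolates, tested alongside quality control strains C. krusei ATCC 6258 and C. parapsilopsis ATCC 22019.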

Candida albicans [2] = assay: Antifungal activity against azole-sensitive Candida albicans by broth microdilution assay; summary of the method: as §1
Nakaseomyces glabratus [3] = assay: Antifungal activity against polyene-resistant Candida glabrata by broth microdilution assay; summary of the method: as §1
Pichia kudriavzevii = assay: Antifungal activity against azole-resistant Candida krusei by broth microdilution assay; summary of the method: as §1
Candida albicans [4] = assay: Antifungal activity against polyene-resistant Candida albicans by broth microdilution assay; summary of the method: as §1
Candida albicans [5] = assay: Antifungal activity against azole-resistant Candida albicans by broth microdilution assay; summary of the method: as §1

## Oc1cc2c(cc1O)[C@@H]1Oc3cc4c(cc3[C@@H]1CO2)OCO4
Nakaseomyces glabratus [1]
  IC50: 32 µg/mL (≈ 107 µM)
Candida albicans [2]
  IC50: 128 µg/mL (≈ 426 µM)
Nakaseomyces glabratus [3]
  IC50: 32 µg/mL (≈ 107 µM)
Pichia kudriavzevii
  IC50: 128 µg/mL (≈ 426 µM)
Candida albicans [4]
  IC50: 128 µg/mL (≈ 426 µM)
Candida albicans [5]
  IC50: 32 µg/mL (≈ 107 µM)

## C[C@@H]1[C@H](O)[C@@H](C)/C=C/C=C/C=C/C=C/C=C/C=C/C=C/[C@H](O[C@@H]2O[C@H](C)[C@@H](O)[C@H](N)[C@@H]2O)C[C@@H]2O[C@](O)(C[C@@H](O)C[C@@H](O)[C@H](O)CC[C@@H](O)C[C@@H](O)CC(=O)O[C@H]1C)C[C@H](O)[C@H]2C(=O)O [AMPHOTERICIN B]
Nakaseomyces glabratus [3]
  IC50: 4 µg/mL (≈ 4.33 µM)
Candida albicans [4]
  IC50: 3 µg/mL (≈ 3.25 µM)

## Cc1c(O)c(C)c2c(c1O)C(=O)C[C@@H](c1ccc(O)cc1)O2 [FARREROL]
Nakaseomyces glabratus [1]
  IC50: > 32 µg/mL
Candida albicans [2]
  IC50: > 32 µg/mL
Nakaseomyces glabratus [3]
  IC50: > 32 µg/mL
Pichia kudriavzevii
  IC50: > 32 µg/mL
Candida albicans [4]
  IC50: > 32 µg/mL
Candida albicans [5]
  IC50: > 32 µg/mL

## OC(Cn1cncn1)(Cn1cncn1)c1ccc(F)cc1F [FLUCONAZOLE]
Nakaseomyces glabratus [1]
  IC50: 256 µg/mL (≈ 836 µM)
Candida albicans [2]
  IC50: 0.12 µg/mL (≈ 0.392 µM)
Pichia kudriavzevii
  IC50: 128 µg/mL (≈ 418 µM)
Candida albicans [5]
  IC50: 256 µg/mL (≈ 836 µM)

## COc1cc2c(cc1O)C[C@H](c1cc3c(cc1O)OCO3)CO2 [HILDEGARDIOL]
Nakaseomyces glabratus [1]
  IC50: ≥ 64 µg/mL
Candida albicans [2]
  IC50: > 128 µg/mL
Nakaseomyces glabratus [3]
  IC50: > 128 µg/mL
Pichia kudriavzevii
  IC50: > 128 µg/mL
Candida albicans [4]
  IC50: > 128 µg/mL
Candida albicans [5]
  IC50: ≥ 64 µg/mL

## C[C@@H](c1ncncc1F)[C@](O)(Cn1cncn1)c1ccc(F)cc1F [VORICONAZOLE]
Nakaseomyces glabratus [1]
  IC50: 8 µg/mL (≈ 22.9 µM)
Candida albicans [2]
  IC50: 0.007 µg/mL (≈ 0.02 µM)
Pichia kudriavzevii
  IC50: 1 µg/mL (≈ 2.86 µM)
Candida albicans [5]
  IC50: 4 µg/mL (≈ 11.5 µM)
